Results: ChEMBL document CHEMBL1123671, “1-Aryl-2-(aminomethyl)cyclopropanecarboxylic acid derivatives. A new series of potential antidepressants” (J Med Chem, 1987)

How the values were obtained:
Mus musculus [1] = organism: Mus musculus; experiment: Percent increase of the diameter of the test pupil (% mydriasis) in comparison with that of the control pupil.; format: functional
Procedure, shortened: (§1)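 One drop (0.1 mL) of a 1% aqueous solution instilled into the left eye of 10 mice; right eye as untreated control. Both pupil diameters measured by ocular micrometer; mean mydriasis given as percent increase of test pupil diameter over control pupil.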

Mus musculus [2] = experiment: Ability to kill 50% of the animals (administered orally), after sublethal dose of yohimbine (25 mg/Kg) when given subcutaneously.; format: functional
[3] = Ability to kill 50% of the animals after 24h, when administered perorally; format: ADME, organism-based; conditions: mouse, in vivo, po
Mus musculus [4] = organism: Mus musculus; experiment: % increase of the diameter of the test pupil (% mydriasis) in comparison with that of the control pupil.; format: functional, organism-based; procedure, shortened: as §1
Mus musculus [5] = experiment: Antagonism of tetrabenazine-induced ptosis in mice was evaluated after oral administration; format: functional
Procedure, shortened: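 Mice dosed orally at various doses (highest 30 mg/kg) 30 min before tetrabenazine 40 mg/kg ip. Blepharoptosis scored 0–2 thirty minutes after tetrabenazine. Group score sums expressed as percentage.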

Mus musculus [6] = experiment: Potentiation of 5-hydroxytryptophan-induced head twitch in mice after oral administration; format: functional
Mus musculus [7] = experiment: Compound was tested for its ability to kill 50% of the animals after 24h, when administered perorally; format: functional; conditions: po

SMILES: CCOC(=O)[C@@]1(c2ccccc2)CC1CN(C)CCO.O=C(O)/C=C/C(=O)O (stereo not given in full)
- Mydriasis (Mus musculus [1]): 23%
- ED50 (Mus musculus [2]): 56 mg/kg
- LD50 at 24 h [3]: > 1000 mg/kg

SMILES: CCOC(=O)[C@@]1(c2ccccc2)CC1CN(CCO)CCO.O=C(O)/C=C\C(=O)O (stereo not given in full)
- Mydriasis (Mus musculus [4]): Not significant
- ED50 (Mus musculus [2]): > 100 mg/kg
- LD50 at 24 h [3]: > 1000 mg/kg

SMILES: CN(C)CCCN1c2ccccc2CCc2ccc(Cl)cc21 [CLOMIPRAMINE]
- ED50 (Mus musculus [5]): 9 mg/kg
- Mydriasis (Mus musculus [1]): 38%
- ED50 (Mus musculus [6]): 37 mg/kg
- ED50 (Mus musculus [2]): 5 mg/kg
- LD50 at 24 h [3]: 556 mg/kg

SMILES: CCCN(CCC)C(=O)[C@@]1(c2ccccc2)CC1CN.O=C(O)C(=O)O (stereo not given in full)
- ED50 (Mus musculus [5]): 5.5 mg/kg
- Mydriasis (Mus musculus [1]): 27%
- ED50 (Mus musculus [2]): 9 mg/kg
- LD50 at 24 h [3]: 100 mg/kg

SMILES: CC(C)OC(=O)[C@@]1(c2ccc(Cl)cc2)CC1CN.Cl (stereo not given in full)
- ED50 (Mus musculus [5]): 8 mg/kg
- Mydriasis (Mus musculus [1]): 23%
- ED50 (Mus musculus [6]): 50 mg/kg
- ED50 (Mus musculus [2]): 2 mg/kg
- LD50 at 24 h [3]: 255 mg/kg

SMILES: CCN(CC)C(=O)[C@@]1(c2ccccc2)CC1CNC.O=C(O)C(=O)O (stereo not given in full)
- Mydriasis (Mus musculus [4]): Not significant
- ED50 (Mus musculus [5]): 13 mg/kg
- ED50 (Mus musculus [6]): > 100 mg/kg
- ED50 (Mus musculus [2]): 4 mg/kg
- LD50 at 24 h [3]: 316 mg/kg

SMILES: CCCCCCN(CCCCCC)C(=O)[C@@]1(c2ccccc2)CC1CN.O=C(O)C(=O)O (stereo not given in full)
- Mydriasis (Mus musculus [4]): Not significant
- ED50 (Mus musculus [5]): > 30 mg/kg
- ED50 (Mus musculus [6]): > 1000 mg/kg
- ED50 (Mus musculus [2]): > 100 mg/kg
- LD50 (Mus musculus [7]): > 1000 mg/kg

SMILES: CCOC(=O)[C@@]1(c2ccc(OC)cc2)CC1CN(C)C.Cl (stereo not given in full)
- Mydriasis (Mus musculus [1]): 38%
- ED50 (Mus musculus [2]): > 30 mg/kg
- LD50 at 24 h [3]: 562 mg/kg

SMILES: Cl.NCC1C[C@@]1(C(=O)O)c1ccccc1 (stereo not given in full)
- Mydriasis (Mus musculus [4]): Not significant
- ED50 (Mus musculus [5]): > 30 mg/kg
- ED50 (Mus musculus [6]): > 100 mg/kg
- ED50 (Mus musculus [2]): > 100 mg/kg
- LD50 at 24 h [3]: > 1000 mg/kg

SMILES: COC(=O)[C@@]1(c2ccccc2)CC1CN(C)C.Cl (stereo not given in full)
- ED50 (Mus musculus [5]): 30 mg/kg
- Mydriasis (Mus musculus [1]): 60%
- ED50 (Mus musculus [2]): 29 mg/kg
- LD50 at 24 h [3]: 750 mg/kg

SMILES: CCOC(=O)[C@@]1(c2ccccc2)CC1CN1CCCC1.Cl (stereo not given in full)
- Mydriasis (Mus musculus [1]): 53%
- ED50 (Mus musculus [2]): > 100 mg/kg
- LD50 at 24 h [3]: 562 mg/kg

SMILES: CCCCN(CCCC)C(=O)[C@@]1(c2ccccc2)CC1CN.O=C(O)C(=O)O (stereo not given in full)
- Mydriasis (Mus musculus [4]): Not significant
- ED50 (Mus musculus [5]): > 30 mg/kg
- ED50 (Mus musculus [6]): > 100 mg/kg
- ED50 (Mus musculus [2]): > 100 mg/kg
- LD50 at 24 h [3]: 562 mg/kg

SMILES: CCOC(=O)[C@@]1(c2ccc(F)cc2)CC1CN(C)C.Cl (stereo not given in full)
- ED50 (Mus musculus [5]): 8 mg/kg
- Mydriasis (Mus musculus [1]): 76%
- ED50 (Mus musculus [2]): 12 mg/kg
- LD50 at 24 h [3]: 562 mg/kg

SMILES: CCCCN(C)CC1C[C@@]1(C(=O)OCC)c1ccccc1.Cl (stereo not given in full)
- Mydriasis (Mus musculus [1]): 61%
- ED50 (Mus musculus [2]): 27 mg/kg
- LD50 at 24 h [3]: 255 mg/kg

SMILES: CCN(CC)C(=O)[C@]1(c2ccccc2)C[C@H]1CN.Cl
- Mydriasis (Mus musculus [4]): Not significant
- ED50 (Mus musculus [5]): 0.5 mg/kg
- ED50 (Mus musculus [6]): > 100 mg/kg
- ED50 (Mus musculus [2]): 0.5 mg/kg
- LD50 at 24 h [3]: 237 mg/kg

SMILES: CCNC(=O)[C@@]1(c2ccccc2)CC1CN.O=C(O)C(=O)O (stereo not given in full)
- Mydriasis (Mus musculus [4]): Not significant
- ED50 (Mus musculus [5]): > 30 mg/kg
- ED50 (Mus musculus [6]): > 100 mg/kg
- ED50 (Mus musculus [2]): 19 mg/kg
- LD50 at 24 h [3]: 316 mg/kg

SMILES: CCOC(=O)[C@@]1(c2ccccc2)CC1CN.Cl (stereo not given in full)
- ED50 (Mus musculus [5]): 30 mg/kg
- Mydriasis (Mus musculus [1]): 33%
- ED50 (Mus musculus [6]): 73 mg/kg
- ED50 (Mus musculus [2]): 100 mg/kg
- LD50 at 24 h [3]: 316 mg/kg

SMILES: CN(C)CCCN1c2ccccc2CCc2ccccc21 [IMIPRAMINE]
- ED50 (Mus musculus [5]): 5 mg/kg
- Mydriasis (Mus musculus [1]): 61%
- ED50 (Mus musculus [6]): 60 mg/kg
- ED50 (Mus musculus [2]): 7 mg/kg

SMILES: CC(C)N(C(=O)[C@@]1(c2ccccc2)CC1CN)C(C)C.Cl (stereo not given in full)
- Mydriasis (Mus musculus [4]): Not significant
- ED50 (Mus musculus [5]): 30 mg/kg
- ED50 (Mus musculus [6]): > 30 mg/kg
- ED50 (Mus musculus [2]): 15 mg/kg
- LD50 at 24 h [3]: 100 mg/kg

SMILES: CC(C)OC(=O)[C@@]1(c2ccccc2)CC1CN.Cl (stereo not given in full)
- Mydriasis (Mus musculus [1]): 20%
- ED50 (Mus musculus [6]): 54 mg/kg
- ED50 (Mus musculus [2]): 18 mg/kg
- LD50 at 24 h [3]: 100 mg/kg

SMILES: CCOC(=O)[C@@]1(c2ccccc2)CC1CNCc1ccccc1.Cl (stereo not given in full)
- Mydriasis (Mus musculus [1]): 16%
- ED50 (Mus musculus [2]): > 30 mg/kg
- LD50 at 24 h [3]: 316 mg/kg

SMILES: CNCCCN1c2ccccc2CCc2ccccc21 [DESIPRAMINE]
- ED50 (Mus musculus [5]): 3 mg/kg
- Mydriasis (Mus musculus [1]): 46%
- ED50 (Mus musculus [6]): > 100 mg/kg
- ED50 (Mus musculus [2]): 2 mg/kg
- LD50 at 24 h [3]: 572 mg/kg

SMILES: CCOC(=O)[C@@]1(c2ccccc2)CC1CN(C(C)C)C(C)C.O=C(O)/C=C\C(=O)O (stereo not given in full)
- Mydriasis (Mus musculus [1]): 49%
- ED50 (Mus musculus [2]): 70 mg/kg
- LD50 at 24 h [3]: 750 mg/kg

SMILES: CC(C)OC(=O)[C@@]1(c2ccccc2)CC1CN(C)C.Cl (stereo not given in full)
- ED50 (Mus musculus [5]): 7 mg/kg
- Mydriasis (Mus musculus [1]): 73%
- ED50 (Mus musculus [2]): 18 mg/kg
- LD50 at 24 h [3]: 422 mg/kg

SMILES: CCN(CC)C(=O)[C@]1(c2ccc(F)cc2)CC1CN.Cl (stereo not given in full)
- Mydriasis (Mus musculus [4]): Not significant
- ED50 (Mus musculus [5]): 10 mg/kg
- ED50 (Mus musculus [6]): 50 mg/kg
- ED50 (Mus musculus [2]): 5 mg/kg
- LD50 at 24 h [3]: 422 mg/kg

SMILES: CCCOC(=O)[C@@]1(c2ccccc2)CC1CN(C)C.O=C(O)/C=C/C(=O)O (stereo not given in full)
- ED50 (Mus musculus [5]): 30 mg/kg
- Mydriasis (Mus musculus [1]): 55%
- ED50 (Mus musculus [6]): > 100 mg/kg
- ED50 (Mus musculus [2]): 25 mg/kg
- LD50 at 24 h [3]: 562 mg/kg

SMILES: CCOC(=O)[C@@]1(c2ccc(Cl)cc2)CC1CN(C)C.Cl (stereo not given in full)
- ED50 (Mus musculus [5]): 6 mg/kg
- Mydriasis (Mus musculus [1]): 24%
- ED50 (Mus musculus [6]): 35 mg/kg
- ED50 (Mus musculus [2]): 2 mg/kg
- LD50 at 24 h [3]: 422 mg/kg

SMILES: NCC1C[C@@]1(C(=O)N1CCCC1)c1ccccc1.O=C(O)C(=O)O (stereo not given in full)
- ED50 (Mus musculus [5]): 20 mg/kg
- Mydriasis (Mus musculus [1]): 12%
- ED50 (Mus musculus [6]): > 100 mg/kg
- ED50 (Mus musculus [2]): 48 mg/kg
- LD50 at 24 h [3]: 562 mg/kg

SMILES: CCN(CC)C(=O)[C@]1(c2ccccc2)C[C@@H]1CN.Cl [1R,2S-MILNACIPRAN HYDROCHLORIDE]
- Mydriasis (Mus musculus [4]): Not significant
- ED50 (Mus musculus [5]): > 30 mg/kg
- ED50 (Mus musculus [6]): > 100 mg/kg
- ED50 (Mus musculus [2]): > 100 mg/kg
- LD50 at 24 h [3]: 562 mg/kg

SMILES: CCN(CC)C(=O)[C@]1(c2ccc(Cl)cc2)CC1CN.Cl (stereo not given in full)
- ED50 (Mus musculus [5]): 9 mg/kg
- Mydriasis (Mus musculus [1]): 11%
- ED50 (Mus musculus [6]): > 100 mg/kg
- ED50 (Mus musculus [2]): 3 mg/kg
- LD50 at 24 h [3]: 422 mg/kg

SMILES: Cc1ccc([C@]2(C(=O)OC(C)C)CC2CN)cc1.Cl (stereo not given in full)
- Mydriasis (Mus musculus [4]): Not significant
- ED50 (Mus musculus [5]): 17 mg/kg
- ED50 (Mus musculus [6]): 100 mg/kg
- ED50 (Mus musculus [2]): 30 mg/kg
- LD50 at 24 h [3]: 1000 mg/kg

SMILES: CCOC(=O)[C@@]1(c2ccccc2)CC1CNC.Cl (stereo not given in full)
- Mydriasis (Mus musculus [1]): 62%
- ED50 (Mus musculus [2]): 30 mg/kg
- LD50 at 24 h [3]: 562 mg/kg

SMILES: CCOC(=O)[C@@]1(c2ccccc2)CC1CN(C)CCc1ccccc1.Cl (stereo not given in full)
- ED50 (Mus musculus [5]): > 30 mg/kg
- Mydriasis (Mus musculus [1]): 30%
- ED50 (Mus musculus [6]): > 30 mg/kg
- ED50 (Mus musculus [2]): 15 mg/kg
- LD50 at 24 h [3]: 1000 mg/kg

SMILES: C=CCOC(=O)[C@@]1(c2ccccc2)CC1CN(C)C.O=C(O)/C=C/C(=O)O (stereo not given in full)
- Mydriasis (Mus musculus [1]): 44%
- ED50 (Mus musculus [2]): 16 mg/kg
- LD50 at 24 h [3]: 1000 mg/kg

SMILES: CCN(CC)C(=O)[C@]1(c2cccc(Cl)c2)CC1CN.Cl (stereo not given in full)
- Mydriasis (Mus musculus [4]): Not significant
- ED50 (Mus musculus [5]): 0.9 mg/kg
- ED50 (Mus musculus [6]): > 10 mg/kg
- ED50 (Mus musculus [2]): 3 mg/kg
- LD50 at 24 h [3]: 100 mg/kg

SMILES: CCOC(=O)[C@@]1(c2ccccc2)CC1CN(C)C.Cl (stereo not given in full)
- ED50 (Mus musculus [5]): 1.4 mg/kg
- Mydriasis (Mus musculus [1]): 40%
- ED50 (Mus musculus [2]): 10 mg/kg
- LD50 at 24 h [3]: > 1000 mg/kg
